Consider one compound from publication PMC11912358 (RSC Advances, 2025).

Series [1] is described as follows: Cytotoxicity assay using cell-counting kit-8. It counts as cell-based. In short, it runs like this: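 HeLa cells (5 × 10³) exposed to dye-labelled (Alexa Fluor 647) tripeptides carrying perfluoroalkyl or alkyl chains for 1 h. Viability read with the CCK-8 reagent, and IC50 reported from this read-out.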
For another series, the system named is HeLa cells. The experiment in a line: Cellular uptake by flow cytometry. Format: cell-based. The following applies: 150 nM peptide, 1 h, 37 °C, 5% CO2, serum-free medium, AF647 fluorescence, AF647-NEt2 control as reference. On the technique in general: In flow cytometry, cells or beads pass a laser one at a time.

Structures are written as SMILES.

The IC50 is the concentration that gives 50% inhibition. High values mean a need for much substance, low ones inhibition by little substance. In series [1], `C[C@H](NC(=O)CCCCCC1(C)C(=CC=CC=CC2=[N+](CCCS(=O)(=O)[O-])c3ccc(S(=O)(=O)O)cc3C2(C)C)N(CCCS(=O)(=O)O)c2ccc(S(=O)(=O)O)cc21)C(=O)N[C@@H](CC(=O)Nc1ccc(C(F)(F)C(F)(F)C(F)(F)C(F)(F)C(F)(F)C(F)(F)C(F)(F)C(F)(F)F)cc1)C(=O)N[C@@H](Cc1ccccc1)C(N)=O` (some centres unmarked) [AF647-RF-tripeptide (RF = C8F17)] showed an IC50 of 41 ± 9 µM. Also, the “Cellular uptake efficiency (fluorescence intensity of cells, RFI)” value in the series with HeLa cells was “comparable cellular uptake efficiencies”.
